One experiment addresses Prothrombin (Bos taurus) (UniProt P00735). Briefly: Percentage of rate of hydrolysis in 4 hr incubation by thrombin. In kind it is functional.
Details: not given
Summed up: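 Test compounds at 1 mM in 0.1 M Tris-HCl, pH 8.0, were incubated with thrombin (100 units in a 1.0 mL reaction) at 37 °C for 4 h. Hydrolysis rate was followed titrimetrically with a pH-stat and automatic burette at 37 °C and pH 8.0.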
As to `CCCCN(C)C(=O)C(CCCN=C(N)N)NS(=O)(=O)c1cccc2c(N(C)C)cccc12` (stereo not given), the Hydrolysis is 0%.
Same read-out and setting: to `COCCNC(=O)C(CCCN=C(N)N)NS(=O)(=O)c1cccc2c(N(C)C)cccc12` (stereo not given) belongs 0%; to `CCCCNC(=O)C(CCCN=C(N)N)NS(=O)(=O)c1cccc2c(N(C)C)cccc12` (stereo not given), 0%; to `CCC1CCN(C(=O)C(CCCN=C(N)N)NS(=O)(=O)c2cccc3c(N(C)C)cccc23)CC1` (stereo not given), 0%.
The same measure, in the same setting: in the case of `CN(C)c1cccc2c(S(=O)(=O)NC(CCCN=C(N)N)C(=O)N3CCCCC3)cccc12` (stereo not given) it was 0%.

The next experiment concerns the target Prothrombin (Bos taurus, UniProt P00735). Briefly: Bovine thrombin concentration at which clotting time was prolonged 2x over the control. In kind it is functional. The note with it: read-out: I50. The method, boiled down:
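Clotting assay at 25 °C. The read-out was the time from thrombin addition to clot formation.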
In the case of `CCCCNC(=O)C(CCCN=C(N)N)NS(=O)(=O)c1cccc2c(N(C)C)cccc12` (stereo not given), the IC50 was found to be 2.1 µM.
On the same count and under the same terms, to `CCC1CCN(C(=O)C(CCCN=C(N)N)NS(=O)(=O)c2ccc3c(c2)OCCO3)CC1` (stereo not given) belongs 25 µM; to `N=C(N)NCCCC(NS(=O)(=O)c1cccc2ccccc12)C(=O)N1CCOCC1` (stereo not given), 20 µM; to `CCC1CCN(C(=O)C(CCCN=C(N)N)NS(=O)(=O)c2cccc3c([N+](=O)[O-])cccc23)CC1` (stereo not given), 1 µM.
Turning to `COCCCNC(=O)C(CCCNC(=N)N)NS(=O)(=O)c1cccc2c(N(C)C)cccc12` (stereo not given), the IC50 is 60 µM.
Take `CCCCCCCNC(=O)C(CCCNC(=N)N)NS(=O)(=O)c1cccc2c(N(C)C)cccc12` (stereo not given): the IC50 was 100 µM.
On the same count and under the same terms, in the case of `CCCCN(CCCC)C(=O)C(CCCNC(=N)N)NS(=O)(=O)c1cccc2c(N(C)C)cccc12` (stereo not given) it was 40 µM.
The same measure, in the same setting: to `CCc1cc2cc(S(=O)(=O)NC(CCCN=C(N)N)C(=O)N3CCC(CC)CC3)ccc2oc1=O` (stereo not given) belongs 1 µM; to `COc1cccc2c(S(=O)(=O)NC(CCCN=C(N)N)C(=O)N3CCC(C)CC3)cccc12` (stereo not given), 0.3 µM.
Turning to `CCC1CCN(C(=O)C(CCCNC(=N)N)NS(=O)(=O)c2cccc3c(OC(C)C)cccc23)CC1` (stereo not given), the IC50 is 0.4 µM.
`N=C(N)NCCCC(NS(=O)(=O)c1ccc2ccccc2c1)C(=O)N1CCCCCC1` (stereo not given): the IC50 is 20 µM.
The same measure, in the same setting: to `N=C(N)NCCCC(NS(=O)(=O)c1cccc2ccccc12)C(=O)N1CCC(c2ccccc2)CC1` (stereo not given) belongs 100 µM; to `CN1CCN(C(=O)C(CCCN=C(N)N)NS(=O)(=O)c2cccc3c(N(C)C)cccc23)CC1` (stereo not given), 2 µM; to `CCC1CCN(C(=O)C(CCCNC(=N)N)NS(=O)(=O)c2cccc3c(N(C)C)cccc23)CC1` (stereo not given), 0.1 µM.
Take `CN(C)c1cccc2c(S(=O)(=O)NC(CCCNC(=N)N)C(=O)N3Cc4ccccc4C3)cccc12` (stereo not given): the IC50 came out at 0.67 µM.
For the compound `CCC1CCN(C(=O)C(CCCNC(=N)N)NS(=O)(=O)c2ccc3c(c2)Oc2ccccc2O3)CC1` (stereo not given), the IC50 worked out at 0.15 µM.
Still for that read-out and setting: in the case of `CC(C)CNC(=O)C(CCCNC(=N)N)NS(=O)(=O)c1cccc2c(N(C)C)cccc12` (stereo not given) it was 100 µM; in that of `CCCCCCNC(=O)C(CCCN=C(N)N)NS(=O)(=O)c1cccc2c(N(C)C)cccc12` (stereo not given), 20 µM; in that of `CC(=O)N1CCN(C(=O)C(CCCN=C(N)N)NS(=O)(=O)c2cccc3c(N(C)C)cccc23)CC1` (stereo not given), 3.5 µM.
On the same count and under the same terms, to `CCC1CCN(C(=O)C(CCCN=C(N)N)NS(=O)(=O)c2cc(OC)c3ccccc3c2)CC1` (stereo not given) belongs 1 µM; to `CN(C)c1cccc2c(S(=O)(=O)NC(CCCNC(=N)N)C(=O)N3CCc4ccccc43)cccc12` (stereo not given), 1 µM; to `CN(C)c1cccc2c(S(=O)(=O)NC(CCCN=C(N)N)C(=O)N3CCC(C)(C)CC3)cccc12` (stereo not given), 8 µM.
On the same count and under the same terms, in the case of `CN(C)c1cccc2c(S(=O)(=O)NC(CCCNC(=N)N)C(=O)N3CCOCC3)cccc12` (stereo not given) it was 0.6 µM; in that of `CCC1CCN(C(=O)C(CCCN=C(N)N)NS(=O)(=O)c2ccc3ccccc3c2)CC1` (stereo not given), 1 µM; in that of `N=C(N)NCCCC(NS(=O)(=O)c1cccc2ccccc12)C(=O)N1CCCCCC1` (stereo not given), 10 µM.
`CN(C)c1cccc2c(S(=O)(=O)NC(CCCN=C(N)N)C(=O)N3CCCCC3)cccc12` (stereo not given): the IC50 was found to be 1 µM.
On the same count and under the same terms, to `N=C(N)NCCCC(NS(=O)(=O)c1cccc2c1CCCC2)C(=O)N1CCOCC1` (stereo not given) belongs 6.5 µM.
On the same count and under the same terms, in the case of `COCCNC(=O)C(CCCNC(=N)N)NS(=O)(=O)c1cccc2c(N(C)C)cccc12` (stereo not given) it was 4 µM; in that of `CN(C)c1cccc2c(S(=O)(=O)NC(CCCNC(=N)N)C(=O)N3CCCC3)cccc12` (stereo not given), 3.3 µM; in that of `COc1ccc(CNC(=O)C(CCCN=C(N)N)NS(=O)(=O)c2cccc3c(N(C)C)cccc23)cc1` (stereo not given), 500 µM.
Still for that read-out and setting: to `CCC1CCN(C(=O)C(CCCN=C(N)N)NS(=O)(=O)c2ccc3c(c2)C(=O)c2ccccc2C3=O)CC1` (stereo not given) belongs 1.5 µM.
Regarding `CCCCNC(=O)C(CCCN=C(N)N)NS(=O)(=O)c1ccc2c(c1)CCCC2` (stereo not given), the IC50 came out at 5 µM.
For the compound `CCC1CCN(C(=O)C(CCCN=C(N)N)NS(=O)(=O)c2cccc3c2CCCC3)CC1` (stereo not given), the IC50 was 0.5 µM.
Take `CN(C)c1cccc2c(S(=O)(=O)NC(CCCNC(=N)N)C(=O)N3CCCc4ccccc43)cccc12` (stereo not given): the IC50 was 17 µM.
Still for that read-out and setting: to `CCOc1cc2ccc(S(=O)(=O)NC(CCCN=C(N)N)C(=O)N3CCC(CC)CC3)cc2cc1OCC` (stereo not given) belongs 5.5 µM; to `CCC1CCN(C(=O)C(CCCN=C(N)N)NS(=O)(=O)c2ccc3ccccc3c2OC)CC1` (stereo not given), 0.4 µM; to `COCCNC(=O)C(CCCN=C(N)N)NS(=O)(=O)c1cccc2c1CCCC2` (stereo not given), 40 µM.
Same read-out and setting: to `COc1ccc2ccc(S(=O)(=O)NC(CCCN=C(N)N)C(=O)N3CCC(C)CC3)cc2c1` (stereo not given) belongs 0.1 µM.
The same measure, in the same setting: to `CN(C)c1cccc2c(S(=O)(=O)NC(CCCN=C(N)N)C(=O)NCc3ccccc3)cccc12` (stereo not given) belongs 50 µM.
Turning to `CCC1CCN(C(=O)C(CCCN=C(N)N)NS(=O)(=O)c2ccc3ccc(=O)oc3c2)CC1` (stereo not given), the IC50 came to 20 µM.
Same read-out and setting: to `CC1CN(C(=O)C(CCCN=C(N)N)NS(=O)(=O)c2cccc3c(N(C)C)cccc23)CC(C)O1` (stereo not given) belongs 20 µM; to `CCC1CCN(C(=O)C(CCCNC(=N)N)NS(=O)(=O)c2ccc3c(c2)Cc2ccccc2O3)CC1` (stereo not given), 0.3 µM.
The same measure, in the same setting: to `CN(Cc1ccccc1)C(=O)C(CCCN=C(N)N)NS(=O)(=O)c1cccc2c(N(C)C)cccc12` (stereo not given) belongs 7 µM; to `CCC1CCN(C(=O)C(CCCNC(=N)N)NS(=O)(=O)c2ccc3c(c2)CCCO3)CC1` (stereo not given), 15 µM.
As for `CN(C)c1cccc2c(S(=O)(=O)NC(CCCN=C(N)N)C(=O)N3CCC(c4ccccc4)CC3)cccc12` (stereo not given), the IC50 was 100 µM.
In the case of `CCC1CCN(C(=O)C(CCCN=C(N)N)NS(=O)(=O)c2ccc(OC)c3ccccc23)CC1` (stereo not given), the IC50 came out at 2 µM.
The same measure, in the same setting: to `CCCNC(=O)C(CCCN=C(N)N)NS(=O)(=O)c1cccc2c(N(C)C)cccc12` (stereo not given) belongs 15 µM; to `COc1cc2ccc(S(=O)(=O)NC(CCCN=C(N)N)C(=O)N3CCC(C)CC3)cc2cc1OC` (stereo not given), 0.15 µM.
The same measure, in the same setting: in the case of `CCC1CCN(C(=O)C(CCCN=C(N)N)NS(=O)(=O)c2cccc3ccc(C)cc23)CC1` (stereo not given) it was 1 µM; in that of `CCC1CCN(C(=O)C(CCCN=C(N)N)NS(=O)(=O)c2cccc3c(O)cccc23)CC1` (stereo not given), 6 µM.
